From the RNAGym collection of RNA variant scans (doi:10.1126/science.aae0568) come the findings set out here.

Sequences and labels used below:
B1: tRNA (parent)
chain: GUUCCGUUGGCGUAAUGGUAACGCGUCUCCCUCCUAAGGAGAAGACUGCGGGUUCGAGUCCCGUACGGAACG

This sample holds only a part of the variants without activity.

The variants in this data set derive from B1. In words: yeast fitness relative to wild type (ratio to wild type); higher = fitter; tRNA-Arg(CCU), competitive growth, 37 C, YPD. In short, it runs like this:
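Gene amplicons from the start population and from each of six end populations were read by 100-nucleotide paired-end sequencing. Those end populations came from pooled Saccharomyces cerevisiae strains carrying tRNA-Arg(CCU) gene variants at the native locus, competed in YPD at 37°C for 24 hours. Fitness relative to wild type was worked out from changes in genotype frequencies. Genotypes needed ≥ 100 starting reads, and estimates < 0.5 were set to 0.5.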
As for C11G A14U C34A, the yeast fitness came to 0.528.

Take U16C C29G: the yeast fitness is 0.619.

Turning to U7A C49U, the yeast fitness worked out at 0.738.

Turning to U7G G25C G58C, the yeast fitness was 0.558.

Take C11A A15G C22U C29A A43U A45G: the yeast fitness was at most 0.5.

Consider C4U A14G A70U, for which the yeast fitness was determined as 0.787.

As to G6C U8C G58C A69U, the yeast fitness was found to be 0.528.

As for A21U C33A, the yeast fitness is 0.578.

For the variant C4A G17A G41A U47C G50C, the yeast fitness is at most 0.5.

Consider G41C C55U, for which the yeast fitness was 0.787.

In the case of C4U C24G C49U C60U C61A, the yeast fitness was 0.58.

In the case of A43G U47A U53A, the yeast fitness is at most 0.5.

Regarding U7A G9A U13A G48A U54G C61A, the yeast fitness is at most 0.5.

In the case of G6A G44A C46A G52A A65U, the yeast fitness is at most 0.5.

As to C5U C30G A57C, the yeast fitness amounted to 0.715.

Turning to C30G G48C, the yeast fitness worked out at 0.624.

Consider C27A U35C, for which the yeast fitness stood at 0.735.

For the variant C5G G6C G48A, the yeast fitness was 1.06.

With A14C G44C A70C, the yeast fitness stood at 0.56.

For the variant C27G C31A C33G C49U G58C A70U, the yeast fitness is at most 0.5.

In the case of U8A C24U A40U A42C A45U, the yeast fitness is 0.563.

As to U7G A14C G63C, the yeast fitness was at most 0.5.

As to C29U A40G C60G, the yeast fitness was at most 0.5.

With G17C A21G U59G A65C, the yeast fitness was at most 0.5.

Regarding C34U A37G C46U C61A, the yeast fitness was 0.589.

For A40G G44C A57G C60A, the yeast fitness is at most 0.5.

In the case of C4U C22U C27U G58C, the yeast fitness is at most 0.5.

For G10A C24U C27G, the yeast fitness is at most 0.5.

For C31U U47C G63A, the yeast fitness amounted to 0.687.

Consider A36G A45C G52C A69C, for which the yeast fitness was 0.54.

Take A20C C55U: the yeast fitness turned out to be 0.612.

For the variant G6C A40G C66U, the yeast fitness was at most 0.5.

For the variant U2A U26C C55U, the yeast fitness is at most 0.5.

C24U U32G A40U U53C U64G: the yeast fitness is at most 0.5.

With A42C C60U G68A, the yeast fitness is at most 0.5.

For the variant A14G G17C A36C G48A C49G G51A, the yeast fitness is at most 0.5.

On to A20C C29A, for which the yeast fitness was 0.635.

For A37C C46U A65C, the yeast fitness was 0.638.

As for U13A C27A A36C A42U U64G, the yeast fitness was at most 0.5.

With G41A G48C A57U A65U C66A, the yeast fitness was at most 0.5.

In the case of C11G A36C G56A, the yeast fitness worked out at 0.533.

For the variant U8G U26A A43C, the yeast fitness amounted to 0.55.

As to C27U A43C A69C, the yeast fitness was 0.754.

Consider U47A A70G, for which the yeast fitness was determined as 0.921.

For the variant G6A G38A U47A C60G, the yeast fitness was at most 0.5.

Turning to U2C G10C A40C G52C G67A, the yeast fitness is at most 0.5.

Regarding G17C G18C A20G C30A G50A A69C, the yeast fitness is at most 0.5.

On to A40G C46G U53G U64G, for which the yeast fitness was at most 0.5.

Take U19C C24A G58A: the yeast fitness was at most 0.5.

On to U2A C22G C62U G63C, for which the yeast fitness is at most 0.5.

Consider A21U G23C, for which the yeast fitness turned out to be 0.579.

Turning to C30U A45G A65G, the yeast fitness came out at 0.538.

For the variant C24G U28C, the yeast fitness worked out at 0.508.

For the variant U13G C24U G56A, the yeast fitness was 0.612.

For A21U C24G C62G C66U, the yeast fitness is at most 0.5.

With U53A U59C, the yeast fitness came out at 0.555.

Consider U2A G10A U35C, for which the yeast fitness is at most 0.5.

Turning to C11U G25C C29G A43G C49G, the yeast fitness came to 0.546.

Turning to U8C C27U C31A C55A G56A, the yeast fitness turned out to be 0.579.

Take U47A U59A U64G: the yeast fitness was at most 0.5.

On to C31A A43U G63A A70C, for which the yeast fitness is at most 0.5.

C30G A45G G56A: the yeast fitness is 0.526.

In the case of C22G C61A, the yeast fitness is 0.623.

Take C22G C46G: the yeast fitness came to 0.974.

As to U3A G9A A14C C55G, the yeast fitness is at most 0.5.

Take C4U C11U G44C: the yeast fitness is 0.702.

As to U3A G9A U19A G44C C61U C62G, the yeast fitness is at most 0.5.

With A14C U54A, the yeast fitness came to 0.528.

Turning to C29U C33A G38C, the yeast fitness is 0.638.

For the variant G6C G17A A36U, the yeast fitness is at most 0.5.

As for G9C U16C C30U, the yeast fitness came to 0.506.

On to C30U C33G A65C, for which the yeast fitness was 0.577.

Consider C4U C27U C29G A42C C55G, for which the yeast fitness was at most 0.5.

Take C24A C61U G67A: the yeast fitness was at most 0.5.

Consider U2A C5A G52C, for which the yeast fitness was at most 0.5.

As for A15U G48A, the yeast fitness was found to be 0.763.

Turning to C22U C30U A40C C55A A65G, the yeast fitness is at most 0.5.

Turning to A37U C61A G67C, the yeast fitness amounted to 0.507.

In the case of U28C G38C G52A, the yeast fitness is at most 0.5.

With A20C C27U C34G A43C C61U C62G, the yeast fitness was at most 0.5.

Consider A15G A20G C49A C62U G63A, for which the yeast fitness is at most 0.5.

Regarding U32C C46A, the yeast fitness stood at 0.88.

Regarding A21U A36C G38C G58C A69C, the yeast fitness was at most 0.5.

As to A45U G50U G68C A69U, the yeast fitness was at most 0.5.

Take G56C A57U C60U: the yeast fitness stood at 0.698.

Consider A43U G68C, for which the yeast fitness is 0.815.

As for C29G A40U G50C, the yeast fitness was determined as 0.636.

Regarding U8C C27U U32A C66U G67C, the yeast fitness was at most 0.5.

C24G U26C: the yeast fitness was 0.688.

With C31U U53A, the yeast fitness amounted to 0.656.

For the variant C11G A15G C22A U26A A40U C62A, the yeast fitness is 0.638.

Regarding C11G A20U C30G C66U, the yeast fitness is at most 0.5.

Consider C11U A20C G25C C27A A37U, for which the yeast fitness is at most 0.5.

On to C24A G48C A70U, for which the yeast fitness is at most 0.5.

Consider G44C G68A, for which the yeast fitness amounted to 0.937.

As to U35A A42U A43U U59G, the yeast fitness is 0.541.

With U19G C33G A37C C49G, the yeast fitness is at most 0.5.

Turning to C22U G25C C33A, the yeast fitness was determined as 0.552.

On to C24U U35A A42G A69U, for which the yeast fitness was at most 0.5.

For the variant C31A G63C G67C, the yeast fitness was at most 0.5.

For the variant C4U C33A U54C, the yeast fitness is at most 0.5.

C22G U47C A70U: the yeast fitness was 0.722.

Regarding C55G G56C, the yeast fitness is at most 0.5.

A20C A21G A45U G67C: the yeast fitness came to 0.61.

As for G6C U13C C31G C33A, the yeast fitness was at most 0.5.

Consider C5G U13G, for which the yeast fitness worked out at 0.703.

For C30A U35A C61G, the yeast fitness is at most 0.5.

For A57C A65U, the yeast fitness turned out to be 0.606.

As to G6A G10C C30A U32C A69U, the yeast fitness turned out to be 0.586.

With U3G U7A G9A A69U, the yeast fitness is at most 0.5.

With A45U C62G, the yeast fitness was found to be 0.837.

Take C29U G38C C46A: the yeast fitness is at most 0.5.

For U28C A57U A65U, the yeast fitness is at most 0.5.

With A20G C27G U47G C62U A65U, the yeast fitness is at most 0.5.

For the variant C31G U32A C60G, the yeast fitness is at most 0.5.

A40U A70C: the yeast fitness was found to be 0.941.

With U19A C24U G38A U54C C55U C66A, the yeast fitness was at most 0.5.

For the variant C5U A21U G68A, the yeast fitness was at most 0.5.

C5G A42C: the yeast fitness is 0.814.

For C11U A14G U35C C60G, the yeast fitness is at most 0.5.

As to C4A C30G A40U A45U G48A, the yeast fitness is at most 0.5.

In the case of C4G C5U C11U, the yeast fitness was 0.505.

G51A C60G A65C: the yeast fitness is at most 0.5.

Regarding C31A U32C U53C C60G, the yeast fitness is at most 0.5.

For U2G C49U C66U, the yeast fitness turned out to be 0.606.

As to C22G C46U C66G, the yeast fitness was at most 0.5.

Consider G17A A42G U64A, for which the yeast fitness was 0.58.

Turning to A14C G25A A40C C46U, the yeast fitness is at most 0.5.

Turning to A15U G23A C49G, the yeast fitness was determined as 0.583.

Take U47C A57G C62U: the yeast fitness is at most 0.5.

For C49A G63A, the yeast fitness was found to be 0.582.

For the variant C31U C33G G50C, the yeast fitness stood at 0.508.

Turning to C4A A36C C49U A57G, the yeast fitness is at most 0.5.

Take C11G G23C A36G A37G: the yeast fitness came out at 0.774.

As for G25C C31A A69C, the yeast fitness came to 0.585.

U13A C46U U64C A69U: the yeast fitness is at most 0.5.

In the case of G10A A21C C24A A65C A69C, the yeast fitness is at most 0.5.

In the case of G44A U54C G56C, the yeast fitness was at most 0.5.

On to G25A C62U G68A, for which the yeast fitness came out at 0.641.

Consider C62A A70G, for which the yeast fitness stood at 0.674.

As to C34U G58A A65U, the yeast fitness turned out to be 0.618.

On to U32C A36U G38A G50A, for which the yeast fitness amounted to 0.584.

Consider C11A A43U C66U, for which the yeast fitness was at most 0.5.

C46U G58C C60A: the yeast fitness turned out to be 0.637.

U28A C31A: the yeast fitness worked out at 0.687.

On to G6A U8A C22G U47A A70C, for which the yeast fitness is at most 0.5.

A14C A40C G68A: the yeast fitness was at most 0.5.

On to G17C A70U, for which the yeast fitness came to 0.713.

With G10C C27U A43G C46G A69C, the yeast fitness is at most 0.5.

C4A U7A U35C: the yeast fitness was at most 0.5.

As for U2C A14U G18C C33G G52A, the yeast fitness was at most 0.5.

Turning to A14C A21U C24A A37U A45U, the yeast fitness was at most 0.5.

U13C A15G G39A: the yeast fitness is 0.593.

On to U13C G41C, for which the yeast fitness was found to be 0.761.

In the case of A15G U35A A65C, the yeast fitness was at most 0.5.

Take C33U A70U: the yeast fitness came out at 0.902.

For A20U U28C, the yeast fitness was determined as 0.934.

On to G12C C29G G48C, for which the yeast fitness is at most 0.5.

For A15G C61A C62G G68A, the yeast fitness was at most 0.5.

For U26C C33G A42C C49G G58C C62G, the yeast fitness was 0.616.

With U8A C46U A57C, the yeast fitness turned out to be 0.635.

Take C11U G18C C33G G44A C46G C66U: the yeast fitness was determined as 0.606.

Regarding U2G G63A, the yeast fitness came out at 0.876.

As for U2A U8C A15G, the yeast fitness was 0.667.

For the variant A36U A40U, the yeast fitness was 0.591.

In the case of C27U G67U, the yeast fitness stood at 0.854.

For the variant A14U U59G A65U, the yeast fitness stood at 0.547.
